Reference: ChEMBL document CHEMBL4020842, “Discovery of N1-(4-((7-Cyclopentyl-6-(dimethylcarbamoyl)-7 H-pyrrolo[2,3- d]pyrimidin-2-yl)amino)phenyl)- N8-hydroxyoctanediamide as a Novel Inhibitor Targeting Cyclin-dependent Kinase 4/9 (CDK4/9) and Histone Deacetlyase1 (HDAC1) against Malignant Cancer” (J Med Chem, 2018)
Active and inactive are the calls of the source. The calls are words filed in the database; no cut-off is given here.

Columns and labels:
A549 [1] = test: Induction of apoptosis in human A549 cells assessed as late apoptotic cells at 1 uM after 48 hrs by annexin V-FITC/propidium iodide staining based flow cytometry (reference value: 0.88%); type: functional
NCI-H460 [2] = test: Induction of apoptosis in human NCI-H460 cells assessed as live cells at 1 uM after 48 hrs by annexin V-FITC/propidium iodide staining based flow cytometry (reference value: 97.3%); type: functional
NCI-H460 [3] = test: Induction of apoptosis in human NCI-H460 cells assessed as live cells at 10 uM after 48 hrs by annexin V-FITC/propidium iodide staining based flow cytometry (reference value: 97.3%); type: functional
T47D [4] = test: Induction of apoptosis in human T47D cells assessed as necrotic cells at 5 uM after 48 hrs by annexin V-FITC/propidium iodide staining based flow cytometry (reference value: 0.8%); type: functional
T47D [5] = test: Induction of apoptosis in human T47D cells assessed as early apoptotic cells at 1 uM after 48 hrs by annexin V-FITC/propidium iodide staining based flow cytometry (reference value: 7.7%); type: functional
NCI-H1299 = test: Cytotoxicity against human NCI-H1299 cells assessed as reduction in cell viability after 72 hrs by CCK8 assay; type: functional, cell-based; details: NCI-H1299, 72 h
NCI-H460 [6] = test: Cell cycle arrest in human NCI-H460 cells assessed as accumulation at G2 phase at 2.5 to 10 uM after 24 hrs by propidium iodide staining based flow cytometry; type: functional
In short: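 Cells were exposed for 24 h to a range of concentrations (625 nM, 2.5 and 10 µM), with DMSO vehicle as control. They were then stained with propidium iodide and analysed by flow cytometry to obtain the percentages of cells in G0/G1, S and G2 phases.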

[7] = target: Cyclin-dependent kinase 2/cyclin E1 (Homo sapiens) (UniProt P24864+P24941); test: Inhibition of recombinant human full length C-terminal 6His-tagged CDK2/N-terminal GST-tagged Cyclin-E co-expressed in baculovirus infected sf21 cells at 1 uM using histone H1 substrate in presence of [gamma33P]ATP after 10 mins by scintillation counting method relative to control
A549 [8] = test: Induction of apoptosis in human A549 cells assessed as live cells at 10 uM after 48 hrs by annexin V-FITC/propidium iodide staining based flow cytometry (reference value: 92.7%); type: functional
CDK4/Cyclin D3 = CDK4/Cyclin D3 (Homo sapiens, UniProt P11802); test: Inhibition of recombinant human full length N-terminal GST-tagged CDK4/Cyclin-D3 co-expressed in baculovirus infected sf21 cells using Rb substrate in presence of [gamma33P]ATP after 10 mins by scintillation counting method
HepG2 [9] = test: Induction of apoptosis in human HepG2 cells assessed as late apoptotic cells at 10 uM after 48 hrs by annexin V-FITC/propidium iodide staining based flow cytometry (reference value: 0.64%); type: functional
HepG2 [10] = test: Induction of apoptosis in human HepG2 cells assessed as necrotic cells at 1 uM after 48 hrs by annexin V-FITC/propidium iodide staining based flow cytometry (reference value: 2.32%); type: functional
HepG2 [11] = test: Induction of apoptosis in human HepG2 cells assessed as live cells at 5 uM after 48 hrs by annexin V-FITC/propidium iodide staining based flow cytometry (reference value: 96.7%); type: functional
Hep 3B2 [12] = test: Induction of apoptosis in human Hep3B cells assessed as late apoptotic cells at 1 uM after 48 hrs by annexin V-FITC/propidium iodide staining based flow cytometry (reference value: 5.25%); type: functional
NCI-H460 [13] = test: Induction of apoptosis in human NCI-H460 cells after 48 hrs by annexin V-FITC/propidium iodide staining based flow cytometry; type: functional, cell-based
A549 [14] = test: Induction of apoptosis in human A549 cells after 48 hrs by annexin V-FITC/propidium iodide staining based flow cytometry; type: functional, cell-based
CDK4/CDK9 (Homo sapiens) [15] = target: T1, CDK4/CDK9 (Homo sapiens) (UniProt P11802+P50750); test: Inhibition of CDK4/CDK9 in human T47D cells assessed as reduction in Rb phosphorylation at Ser807/811 residues at 1 uM after 48 hrs by Western blot method; type: cell-based
CDK4/CDK9 (Homo sapiens) [16] = target: T1, CDK4/CDK9 (Homo sapiens); test: Inhibition of CDK4/CDK9 in human NCI-H460 cells assessed as reduction in Rb phosphorylation at Ser807/811 residues at 1 uM after 48 hrs by Western blot method; type: cell-based
MDA-MB-231 = test: Induction of apoptosis in human MDA-MB-231 cells assessed as reduction in Bcl2 protein expression after 48 hrs by Western blot method; type: functional, cell-based
In short: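 Cells were treated with or without test agent, alongside a control, for 48h. They were then lysed and analysed by Western blot for Bcl-2 protein and cleaved caspase 3.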

A549 [17] = test: Induction of apoptosis in human A549 cells assessed as reduction in Bcl2 protein expression after 48 hrs by Western blot method; type: functional, cell-based
In short: (§1)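 Cells were treated with or without compound and control for 48 h, then lysed. Bcl-2 and cleaved caspase 3 were assessed by Western blot.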

Hep 3B2 [18] = test: Induction of apoptosis in human Hep3B cells assessed as caspase-3 cleavage after 48 hrs by Western blot method; type: functional, cell-based; in short: as §1
Histone deacetylase 1 [19] = target: T2, Histone deacetylase 1 (Homo sapiens, UniProt Q13547); test: Inhibition of HDAC1 in human HepG2 cells assessed as increase in p53 phosphorylation at Ser15 residue at 1 to 5 uM after 48 hrs by Western blot method; type: cell-based
Histone deacetylase 1 [20] = target: T2, Histone deacetylase 1; test: Inhibition of HDAC1 in human Hep3B cells assessed as increase in p53 phosphorylation at Ser15 residue at 1 to 5 uM after 48 hrs by Western blot method; type: cell-based
[21] = Lipophilicity, log P of the compound by HPLC based shake flask method; type: physicochemical
[22] = Lipophilicity, log D of the compound at pH 7.4 by HPLC based shake flask method; type: physicochemical; details: buffer
[23] = MRT (0 to infinity) in Sprague-Dawley rat at 20 mg/kg, iv administered as single dose by HPLC analysis; type: ADME, organism-based; details: in vivo
[24] = AUC (0 to infinity) in Sprague-Dawley rat at 20 mg/kg, po administered as single dose by HPLC analysis; type: ADME, organism-based; design: dose 20 mg/kg, time infinity, route oral; details: in vivo
[25] = Tmax in Sprague-Dawley rat at 20 mg/kg, po administered as single dose by HPLC analysis; type: ADME, organism-based; details: in vivo
4T1 [26] = test: Antitumor activity against mouse Fluc-labeled 4T1 cells implanted in Balb/c mouse assessed as tumor growth inhibition administered ip daily for 18 days measured after 8 to 25 days by bioluminescence assay; type: functional, organism-based
In short: (§2)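 Luciferase (Fluc) reporter introduced into 4T1 cells by lentiviral transduction. Cells implanted orthotopically into mammary fat pads of female BALB/c mice aged 6–8 weeks. Once tumours averaged 100 mm3, dosing was daily by IP injection. Bioluminescence imaging was done at days 8 and 25 to reflect viable tumour cell number. Tumour weight was recorded at study end.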

4T1 [27] = test: Antitumor activity against mouse Fluc-labeled 4T1 cells implanted in Balb/c mouse assessed as reduction in tumor weight at 90 mg/kg, ip administered daily for 18 days measured after 8 to 25 days; type: functional, organism-based; in short: as §2
4T1 [28] = test: Antitumor activity against mouse Fluc-labeled 4T1 cells implanted in Balb/c mouse assessed as tumor growth inhibition at 130 mg/kg, po administered daily via gavage for 18 days by bioluminescence assay relative to control; type: functional; details: 4T1, po, 432 h, read-out: TGI

T1 sequence (P11802 whole entry, looked up): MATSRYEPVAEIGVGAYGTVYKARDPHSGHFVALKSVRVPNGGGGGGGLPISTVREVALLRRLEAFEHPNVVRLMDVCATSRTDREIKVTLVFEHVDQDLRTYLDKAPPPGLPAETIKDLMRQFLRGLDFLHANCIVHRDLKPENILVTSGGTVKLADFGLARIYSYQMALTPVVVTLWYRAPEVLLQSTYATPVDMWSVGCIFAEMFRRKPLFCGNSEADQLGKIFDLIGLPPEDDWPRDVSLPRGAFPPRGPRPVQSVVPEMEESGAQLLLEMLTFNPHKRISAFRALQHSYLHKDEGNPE
T1 sequence (P50750 whole entry, looked up): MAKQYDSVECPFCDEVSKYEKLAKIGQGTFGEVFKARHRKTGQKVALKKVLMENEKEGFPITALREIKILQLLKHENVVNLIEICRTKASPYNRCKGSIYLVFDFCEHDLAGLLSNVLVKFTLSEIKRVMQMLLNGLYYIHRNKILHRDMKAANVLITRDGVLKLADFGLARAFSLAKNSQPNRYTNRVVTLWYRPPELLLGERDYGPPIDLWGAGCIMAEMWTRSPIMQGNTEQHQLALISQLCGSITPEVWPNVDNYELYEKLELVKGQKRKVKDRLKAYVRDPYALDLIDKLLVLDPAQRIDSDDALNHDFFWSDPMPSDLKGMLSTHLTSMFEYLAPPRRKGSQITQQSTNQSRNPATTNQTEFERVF
T2 sequence (Q13547 whole entry): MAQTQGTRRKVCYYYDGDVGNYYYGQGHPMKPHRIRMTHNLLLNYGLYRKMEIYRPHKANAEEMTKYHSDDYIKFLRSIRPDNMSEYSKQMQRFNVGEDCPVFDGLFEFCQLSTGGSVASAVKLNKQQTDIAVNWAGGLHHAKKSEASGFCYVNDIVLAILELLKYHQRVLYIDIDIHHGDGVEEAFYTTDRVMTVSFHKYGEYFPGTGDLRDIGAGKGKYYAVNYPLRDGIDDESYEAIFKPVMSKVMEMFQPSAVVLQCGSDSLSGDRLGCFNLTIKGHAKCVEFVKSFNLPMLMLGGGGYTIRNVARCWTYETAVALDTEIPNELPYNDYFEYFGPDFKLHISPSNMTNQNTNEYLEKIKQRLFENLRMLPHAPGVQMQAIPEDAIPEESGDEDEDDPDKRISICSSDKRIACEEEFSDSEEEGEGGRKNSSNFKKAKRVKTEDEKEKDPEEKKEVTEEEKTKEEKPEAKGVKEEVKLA
Chain of CDK4/Cyclin D3 (P11802 whole entry): as the sequence (P11802 whole entry, looked up) above
Chain of CDK4/Cyclin D3 (P30281 whole entry, further chain): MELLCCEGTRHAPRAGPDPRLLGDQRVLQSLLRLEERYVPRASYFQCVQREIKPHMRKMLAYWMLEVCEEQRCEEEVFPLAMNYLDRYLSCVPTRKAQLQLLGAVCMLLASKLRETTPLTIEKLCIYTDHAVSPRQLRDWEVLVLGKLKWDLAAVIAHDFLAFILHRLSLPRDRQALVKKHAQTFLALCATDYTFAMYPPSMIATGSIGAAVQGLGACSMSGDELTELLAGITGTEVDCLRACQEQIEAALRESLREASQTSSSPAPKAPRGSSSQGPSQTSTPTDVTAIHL

Compound: CN(C)C(=O)c1cc2cnc(Nc3ccc(NC(=O)CCCCCCC(=O)NO)cc3)nc2n1C1CCCC1
- Activity (A549 [1]): 1.93%
- Activity (NCI-H460 [2]): 97%
- Activity (NCI-H460 [3]): 79.6%
- Activity (T47D [4]): 0.82%
- Activity (T47D [5]): 4.5%
- IC50 (NCI-H1299): 1870 nM
- Activity (NCI-H460 [6]): Active
- inhibition [7]: 66%
- Activity (A549 [8]): 59.8%
- IC50 (CDK4/Cyclin D3): 8.8 nM
- Activity (HepG2 [9]): 11.7%
- Activity (HepG2 [10]): 3.95%
- Activity (HepG2 [11]): 76.4%
- Activity (Hep 3B2 [12]): 7.09%
- Activity (NCI-H460 [13]): Dose-dependent effect
- Activity (A549 [14]): Dose-dependent effect
- inhibition (CDK4/CDK9 (Homo sapiens) [15]): Active
- inhibition (CDK4/CDK9 (Homo sapiens) [16]): Active
- Activity (MDA-MB-231): Active
- Activity (A549 [17]): Active
- Activity (Hep 3B2 [18]): Active
- inhibition (Histone deacetylase 1 [19]): Active
- inhibition (Histone deacetylase 1 [20]): Active
- logP [21]: 2.62
- logD [22]: 2.02
- MRT inf [23]: 14.1 h
- AUC(0-inf) [24]: 1130 ng·h/mL
- Tmax [25]: 1.8 h
- TGI (4T1 [26]): Dose-dependent effect
- Activity (4T1 [27]): Active
- inhibition in vivo at 130 mg/kg (4T1 [28]): 79.3%
